16 compounds from PubChem BioAssay can be followed below.

Structures are written as SMILES. Calls of active or inactive are those of the source.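 How the source made its calls, unless noted: active means viability at or below 10% of carrier control in both of two separate runs; inconclusive means viability at or below 10% in only one of the two runs; inactive means the rest.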

A short description of experiment [1]: Her2 expression decrease, cell viability multiplex – SKBR3 breast tumor cells, AlphaScreen, ATP viability, primary screen (AID 461;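 active means Her2 level under about 52% in both replicate screens, with viability over 70% of control, limit read from the data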;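 on Her2 level: lower value means less Her2 protein in the cells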;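 on viability: percent of carrier control wells set as 100% viability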). The following applies: SKBR3 Her2 protein level, 18-24 h, measured here: SKBR3 viability, ATP luminescence, at 10 µM. On the technique in general: Bead proximity is the source of the signal in Alpha formats.
The target in experiment [2] is Receptor tyrosine-protein kinase erbB-2 (Homo sapiens) (UniProt P04626). The description is as above. The conditions noted are these: 18-24 h, at 10 µM, stronger effect = lower value.
Sequence of Receptor tyrosine-protein kinase erbB-2 (Homo sapiens) (P04626 whole entry, looked up): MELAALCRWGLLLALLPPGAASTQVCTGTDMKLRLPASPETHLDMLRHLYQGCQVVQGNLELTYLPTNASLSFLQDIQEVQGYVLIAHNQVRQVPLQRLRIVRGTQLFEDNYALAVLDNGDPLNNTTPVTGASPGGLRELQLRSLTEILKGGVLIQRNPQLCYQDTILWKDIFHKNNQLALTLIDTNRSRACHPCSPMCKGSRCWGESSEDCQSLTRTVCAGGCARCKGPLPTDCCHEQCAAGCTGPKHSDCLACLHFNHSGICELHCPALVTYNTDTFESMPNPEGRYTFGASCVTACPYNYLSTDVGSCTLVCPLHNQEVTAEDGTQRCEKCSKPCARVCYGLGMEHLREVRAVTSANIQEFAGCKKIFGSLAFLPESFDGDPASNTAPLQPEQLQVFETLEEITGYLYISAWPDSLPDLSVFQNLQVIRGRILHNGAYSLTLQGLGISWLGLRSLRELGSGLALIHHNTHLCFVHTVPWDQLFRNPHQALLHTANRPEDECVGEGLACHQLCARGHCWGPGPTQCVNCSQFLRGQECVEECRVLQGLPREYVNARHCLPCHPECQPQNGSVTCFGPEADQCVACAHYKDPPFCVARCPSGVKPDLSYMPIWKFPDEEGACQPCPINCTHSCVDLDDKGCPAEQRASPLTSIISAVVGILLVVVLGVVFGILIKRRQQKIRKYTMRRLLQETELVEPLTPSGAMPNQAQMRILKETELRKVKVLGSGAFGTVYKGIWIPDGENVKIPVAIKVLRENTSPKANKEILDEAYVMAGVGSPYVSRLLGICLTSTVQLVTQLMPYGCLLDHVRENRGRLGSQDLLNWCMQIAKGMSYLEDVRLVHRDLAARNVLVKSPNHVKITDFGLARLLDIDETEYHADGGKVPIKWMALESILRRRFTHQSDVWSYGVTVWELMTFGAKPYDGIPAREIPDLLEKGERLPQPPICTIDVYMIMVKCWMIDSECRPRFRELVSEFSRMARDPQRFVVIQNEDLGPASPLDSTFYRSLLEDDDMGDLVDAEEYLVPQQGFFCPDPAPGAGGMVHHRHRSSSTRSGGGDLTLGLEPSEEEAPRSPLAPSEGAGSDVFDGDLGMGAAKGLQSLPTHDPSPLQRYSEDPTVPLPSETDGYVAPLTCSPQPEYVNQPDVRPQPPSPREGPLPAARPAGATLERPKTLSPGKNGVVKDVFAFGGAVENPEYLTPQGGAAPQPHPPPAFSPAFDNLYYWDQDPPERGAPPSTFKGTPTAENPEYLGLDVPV
A short description of experiment [3]: reduced viability of SK-BR-3 breast cancer cells – cell-based, 24 h, human, pilot screen (AID 572).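 Further: compound exposure lasted between 18 and 24 h rather than exactly 24 h; 100% = carrier-treated control wells.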 The conditions noted are these: SK-BR-3 viability, CellTiter-Glo luminescence, at 10 µM, stronger effect = lower value. (In general: ATP-based viability assays read luminescence as a measure of living cells.)
Experiment [4] can be described thus: HUVEC growth inhibition – cell-based, human, primary screen (AID 575;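 active means viability at or below 30% in both replicate assays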;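 further: 100% = median of untreated cell wells with 0.1% DMSO on each plate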). The following applies: HUVEC proliferation, CellTiter-Glo luminescence, 72 h; at 10 µM; stronger effect = lower value. An outline of the steps: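 Assay system: primary human umbilical vein endothelial cells / Buffer or medium: endothelial basal medium with 2% FBS plus growth supplements / Compound dosing: one dose, 10 µM final, 0.1% DMSO / Timing: 72 h treatment at 37 °C / Signal: CTG luminescence / Benchmarks: 32 DMSO-only cell-control wells (high), 32 MePR drug-control wells (low) per plate / Plate: collagen-coated 384-well format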

Experiment [5] in a line: H69AR cell proliferation blockers – human, duplicate replicates, primary screen (AID 580;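 active means viability at or under a set limit in both replicates, limit being median viability minus 3 SD, cut at about 48% in these data, passing the limit was not always enough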;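 further: 100% = mean luminescence of untreated wells and 0% = no signal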). The conditions noted are these: H69AR lung tumor cells viability, ATP luminescence, 72 h; at 10 µM; stronger effect = lower value.
Experiment [6] is described as follows: MRP1 drug-resistance reversers in H69AR cells – cell-based, doxorubicin co-treatment, pilot screen (AID 601;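 active means viability loss from added drug above about 55%, and viability with drug at most 40%, in both replicates, limit read from the data, passing the limit was not always enough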). The following applies: CellTiter-Glo, 72 h, at 10 µM; for differential viability (reversal): stronger effect = higher value.
Experiment [7] in a line: yeast transport mutant growth inhibition pilot in 384-well plates, post-Golgi transport modulator project (AID 636; in the data active means inhibition above about 31%). The following applies: absorbance 615 nm, about 18 h, stronger effect = higher value.
Experiment [8] can be described thus: growth suppression of yeast trafficking mutant, preliminary HTS, modulators of trafficking downstream of Golgi apparatus project, 1536-format plate, OD 615 nm (AID 637; in the data active means inhibition above about 30%). The following applies: yeast transport mutant growth, absorbance 615 nm, 18 h; stronger effect = higher value.
[9] abbreviates: H69AR cells + 2 uM doxorubicin, measured here: viability with 2 uM doxorubicin, stronger effect = lower value.
The mark [10] stands for this setting: H69AR cells, compound alone cytotoxicity.

In the case of `O=C1c2ccccc2C(=O)N1CNc1ccccc1`, the viability in experiment [1] is 96.5%; in experiment [3], 96.5% (inactive); in experiment [4] it was 108% (inactive); in experiment [5], 101% (inactive); in experiment [6] (setting [9]), 118%; in experiment [6] (setting [10]), 101%. The Her2 level in experiment [2] is 93.5% (inactive). The differential viability (reversal) in experiment [6] (H69AR cells + 2 uM doxorubicin) is -17.7% (inactive). The inhibition is -5.2% (inactive) in experiment [7] and -1.15% (inactive) in experiment [8].

On to `O=C(NC1CCCC1)c1ccc2nc[nH]c2c1`, for which the viability was 93.5% in experiment [1]; 93.5% (inactive) in experiment [3]; 103% (inactive) in experiment [4]; 91.2% (inactive) in experiment [5]; 81.7% in experiment [6] (setting [9]); 91.2% in experiment [6] (setting [10]). In addition, in experiment [2], the Her2 level is 94.5% (inactive). Also, the differential viability (reversal) in experiment [6] (H69AR cells + 2 uM doxorubicin) is 9.56% (inactive). Moreover, the inhibition in experiment [7] was -6.23% (inactive); in experiment [8], -0.79% (inactive).

As for `CCOCCCNC(=O)c1c[nH]c2ccc(S(=O)(=O)Nc3cccc(OC)c3)cc2c1=O`, the viability in experiment [1] was 108%; in experiment [3], 108% (inactive); in experiment [4], 83.4% (inactive); in experiment [5], 99.9% (inactive); in experiment [6] (setting [9]) it was 93.3%; in experiment [6] (setting [10]), 99.9%. For the same compound, in experiment [2], the Her2 level was 106% (inactive). In addition, in experiment [6] (H69AR cells + 2 uM doxorubicin), the differential viability (reversal) was 6.57% (inactive). Besides, the inhibition in experiment [7] is -5.66% (inactive); in experiment [8] it was -8.71% (inactive).

For `CCOC(=O)c1c(C)c(C(=O)NCCN2CCOCC2)c(C)n1C`, the viability is 89.5% in experiment [1]; 89.5% (inactive) in experiment [3]; 107% (inactive) in experiment [4]; 86.7% (inactive) in experiment [5]; 90.5% in experiment [6] (setting [9]); 86.7% in experiment [6] (setting [10]). In experiment [2], the Her2 level was 91% (inactive). Moreover, the differential viability (reversal) in experiment [6] (H69AR cells + 2 uM doxorubicin) was -3.83% (inactive). Moreover, the inhibition is -10.7% (inactive) in experiment [7] and 1.11% (inactive) in experiment [8].

Consider `Cc1nn(-c2ccccc2)c2c1C(c1c(C)[nH]c(C#N)c1C)C(C#N)=C(N)O2` (stereo not given), for which the viability in experiment [1] was 88%; in experiment [3], 88% (inactive); in experiment [4] it was 85.5% (inactive); in experiment [5] it was 92.7% (inactive); in experiment [6] (setting [9]), 106%; in experiment [6] (setting [10]) it was 92.7%. In experiment [2], the Her2 level was 86.5% (inactive). Besides, the differential viability (reversal) in experiment [6] (H69AR cells + 2 uM doxorubicin) is -13.2% (inactive). Moreover, the inhibition in experiment [7] is -4.13% (inactive); in experiment [8] it was -5.25% (inactive).

`Cc1cc(C)n2cc(CSCc3ccco3)nc2n1`: the viability in experiment [1] is 97%; in experiment [3] it was 97% (inactive); in experiment [4], 113% (inactive); in experiment [5] it was 95.2% (inactive); in experiment [6] (setting [9]) it was 86.4%; in experiment [6] (setting [10]), 95.2%. Moreover, the Her2 level in experiment [2] was 83% (inactive). Moreover, in experiment [6] (H69AR cells + 2 uM doxorubicin), the differential viability (reversal) was 8.73% (inactive). The inhibition is -7.16% (inactive) in experiment [7] and 0.83% (inactive) in experiment [8].

Consider `CCCN1CCN(CCCNC(=O)C2CCCN(c3nc4ccc(OCC)cc4s3)C2)CC1` (stereo not given), for which the viability was 85.5% in experiment [1]; 85.5% (inactive) in experiment [3]; 74.8% (inactive) in experiment [4]; 87.3% (inactive) in experiment [5]; 88.8% in experiment [6] (setting [9]); 87.3% in experiment [6] (setting [10]). In experiment [2], the Her2 level was 118% (inactive). In addition, the differential viability (reversal) in experiment [6] (H69AR cells + 2 uM doxorubicin) is -1.46% (inactive). The inhibition in experiment [7] was -5.39% (inactive); in experiment [8], 0.83% (inactive).

With `Oc1ccccc1C1=Nc2nc3ccccc3n2C(c2ccccc2)C1` (stereo not given), the viability is 75.5% in experiment [1]; 75.5% (inactive) in experiment [3]; 103% (inactive) in experiment [4]; 65% (inactive) in experiment [5]; 77.7% in experiment [6] (setting [9]); 65% in experiment [6] (setting [10]). Moreover, the Her2 level in experiment [2] is 86.5% (inactive). Further, in experiment [6] (H69AR cells + 2 uM doxorubicin), the differential viability (reversal) is -12.7% (inactive). Besides, the inhibition in experiment [7] was -7.24% (inactive); in experiment [8], -1.15% (inactive).

On to `CCC(C)(C)NC(=O)CN(Cc1ccc2c(c1)OCO2)C(=O)CCC(=O)Nc1ccccn1`, for which the viability in experiment [1] is 132%; in experiment [3] it was 132% (inactive); in experiment [4] it was 105% (inactive); in experiment [5] it was 92.5% (inactive); in experiment [6] (setting [9]), 90.1%; in experiment [6] (setting [10]), 92.5%. Besides, in experiment [2], the Her2 level was 118% (inactive). Moreover, the differential viability (reversal) in experiment [6] (H69AR cells + 2 uM doxorubicin) is 2.38% (inactive). Further, the figures for the inhibition in experiment [7] and in experiment [8] were -5.06% (inactive) and -2.3% (inactive), respectively.

Turning to `CC(=O)c1cc(Cl)ccc1OC(=O)c1ccco1`, the viability in experiment [1] was 106%; in experiment [3] it was 106% (inactive); in experiment [4], 95.3% (inactive); in experiment [5] it was 89.2% (inactive); in experiment [6] (setting [9]), 92.5%; in experiment [6] (setting [10]) it was 89.2%. Besides, the Her2 level in experiment [2] was 92.5% (inactive). The differential viability (reversal) in experiment [6] (H69AR cells + 2 uM doxorubicin) is -3.25% (inactive). The inhibition in experiment [7] is -0.65% (inactive); in experiment [8], -4.43% (inactive).

As for `CCCOc1ccc(/C(O)=C2/C(=O)C(=O)N(CCCOC)C2c2ccncc2)cc1` (stereo not given), the viability in experiment [1] is 98%; in experiment [3] it was 98% (inactive); in experiment [4], 110% (inactive); in experiment [5], 94.5% (inactive); in experiment [6] (setting [9]), 86.7%; in experiment [6] (setting [10]), 94.5%. Further, the Her2 level in experiment [2] is 84% (inactive). The differential viability (reversal) in experiment [6] (H69AR cells + 2 uM doxorubicin) was 7.81% (inactive). In addition, the inhibition was -9.46% (inactive) in experiment [7] and 3.67% (inactive) in experiment [8].

In the case of `Cc1cccc(CCNC(=O)C2CCCN(S(=O)(=O)c3cnc[nH]3)C2)c1` (stereo not given), the viability in experiment [1] is 99.5%; in experiment [3] it was 99.5% (inactive); in experiment [4] it was 103% (inactive); in experiment [5] it was 89.4% (inactive); in experiment [6] (setting [9]) it was 86.2%; in experiment [6] (setting [10]), 89.4%. Moreover, the Her2 level in experiment [2] was 106% (inactive). Besides, the differential viability (reversal) in experiment [6] (H69AR cells + 2 uM doxorubicin) was 3.16% (inactive). Also, the inhibition in experiment [7] was -4.93% (inactive); in experiment [8], -1.97% (inactive).

As to `Cc1ccc(-c2nn(-c3ccccc3)cc2CN(Cc2ccccc2)C(=O)CCC(=O)O)o1`, the viability was 100% in experiment [1]; 100% (inactive) in experiment [3]; 86.5% (inactive) in experiment [4]; 85.7% (inactive) in experiment [5]; 76.7% in experiment [6] (setting [9]); 85.7% in experiment [6] (setting [10]). Further, the Her2 level in experiment [2] is 94% (inactive). Besides, the differential viability (reversal) in experiment [6] (H69AR cells + 2 uM doxorubicin) was 8.97% (inactive). Also, the inhibition in experiment [7] is -5.07% (inactive); in experiment [8], 3.02% (inactive).

Regarding `O=S1(=O)CC(N2CCOCC2)c2ccccc21` (stereo not given), the viability in experiment [1] is 95%; in experiment [3] it was 95% (inactive); in experiment [4] it was 92.2% (inactive); in experiment [5] it was 103% (inactive); in experiment [6] (setting [9]), 98.1%; in experiment [6] (setting [10]) it was 103%. The Her2 level in experiment [2] is 98% (inactive). Moreover, in experiment [6] (H69AR cells + 2 uM doxorubicin), the differential viability (reversal) was 4.56% (inactive). Besides, the inhibition was 0.27% (inactive) in experiment [7] and -9.52% (inactive) in experiment [8].

Take `COC(=O)c1cnn2c(C(F)(F)F)cc(-c3ccco3)nc12`: the viability in experiment [1] is 99%; in experiment [3], 99% (inactive); in experiment [4] it was 79.9% (inactive); in experiment [5] it was 64.8% (inactive); in experiment [6] (setting [9]), 76.5%; in experiment [6] (setting [10]), 64.8%. Besides, the Her2 level in experiment [2] is 80% (inactive). For the same compound, in experiment [6] (H69AR cells + 2 uM doxorubicin), the differential viability (reversal) is -11.7% (inactive). Further, the inhibition in experiment [7] was -4.61% (inactive); in experiment [8], 0.82% (inactive).

For the compound `CCOC(=O)c1cc(CC)sc1NC(=O)CCC(=O)O`, the viability in experiment [1] is 121%; in experiment [3], 121% (inactive); in experiment [4] it was 96% (inactive); in experiment [5], 93.8% (inactive); in experiment [6] (setting [9]), 91.6%; in experiment [6] (setting [10]), 93.8%. The Her2 level in experiment [2] was 93% (inactive). Besides, the differential viability (reversal) in experiment [6] (H69AR cells + 2 uM doxorubicin) was 2.2% (inactive). In addition, the inhibition in experiment [7] was -6.13% (inactive); in experiment [8], 0.32% (inactive).

Usually viability stands for a read-out of living cells in per cent, often relative to untreated cells. One may read the inhibition as the change of the read-out against control, counted positive when it falls.
